Results pooled from the literature.
Compare with care: the assays were run in different laboratories.
Target: Rho-associated protein kinase 1 (ROCK1, Homo sapiens, UniProt Q13464)

Compound | assay | system | setting | endpoint | result
CN(c1ccnc(CNc2nc(Nc3ccc4c(c3)CC(=O)N4)ncc2C(F)(F)F)n1)S(C)(=O)=O | cell-free assay, competition with immobilised ligand |  | 1 µM | remaining binding | 49%
CNc1cc(Oc2cc(C(=O)Nc3cc(N4CCN(C)CC4)cc(C(F)(F)F)c3)ccc2C)ncn1 | target engagement in cells, inhibitor, chemoproteomics | Huh-7 | 1 µM | inhibition | -28.8%
CSc1nc(C)c(-c2ccnc(Nc3ccc(N4CCOCC4)cc3)c2)[nH]1 | enzyme activity, inhibitor |  | 10 µM | inhibition | -4.2%
Cc1ccc(Nc2nccc(N(C)c3ccc4c(C)n(C)nc4c3)n2)cc1S(N)(=O)=O | enzyme activity, inhibitor |  | 0.3 µM | inhibition | -1%
CN(C)c1ncnc(-c2ccc3nc(Nc4cc(CN5CCN(C(=O)CC(F)(F)F)CC5)ccn4)[nH]c3c2)c1Cl | cell-free assay, competition with immobilised ligand |  | 1 µM | remaining binding | 100%
CC(C)(C)c1nc(-c2cccc(NS(=O)(=O)c3c(F)cccc3F)c2F)c(-c2ccnc(N)n2)s1 | enzyme activity, inhibitor, radiometric |  | 1 µM | remaining activity | 104%
CN(C)C1CCN(CC#Cc2nn(C3CCCC3)c3nc(NCc4ccccc4)ncc23)C1 (centres unmarked) | enzyme activity, inhibitor, FRET |  | 1 µM | inhibition | -1%
Cc1cc(NC(=O)c2cccc3cc(-c4cccc5[nH]nc(N)c45)ccc23)ccc1F | enzyme activity, inhibitor |  | 0.1 µM | activity vs control | 110%
O=C1NC(=O)c2cc(Nc3ccc(F)cc3)c(Nc3ccc(F)cc3)cc21 | cell-free assay |  | 0.5 µM | remaining signal | 96.7%
CNC(=O)c1cc(Oc2ccc(NC(=O)Nc3ccc(Cl)c(C(F)(F)F)c3)cc2)ccn1 | enzyme activity, inhibitor |  | 0.3 µM | inhibition | 0%
CN1CC(Oc2cnc(C#N)cc2-c2ccn3nc(NC(=O)C4CC4)cc3c2)C1 | enzyme activity, inhibitor |  | 1 µM | inhibition | 0%
CC(C)c1ccc(NC(=O)c2cccs2)c(-c2nc3ccccc3[nH]c2=O)c1 | enzyme activity, inhibitor |  | 1 µM | activity vs control | 122%
O=C1NC(c2ccccn2)Sc2ccccc21 (centres unmarked) | cell-free assay, competition with immobilised ligand |  | 1 µM | remaining binding | 82%
Cn1cncc1C1=CN(c2ncnc3[nH]cnc23)CCS1 | enzyme activity, inhibitor, radiometric |  | 2 µM | inhibition | 88.6%
Cc1c[nH]c2nccc(Oc3c(F)cc(Nc4cc(Cl)nc(N)n4)cc3F)c12 | cell-free assay, competition with immobilised ligand |  | 0.1 µM | remaining binding | 0.6%
COc1cc2ncnc(Nc3ccc(Oc4ccccc4)cc3C)c2cc1OC | enzyme activity, inhibitor |  | 1 µM | inhibition | 1%
C[C@@H](N)[C@H]1CC[C@H](C(=O)Nc2ccncc2)CC1 | cell-free assay |  | 0.5 µM | remaining signal | 31.5%
Cc1cnc(NC2CCOCC2)nc1-n1cnc(C(=O)NC(CN)c2cc(F)cc(Cl)c2)c1 (centres unmarked) | enzyme activity, inhibitor, radiometric |  | 1 µM | remaining activity | 62%
C[C@@H](c1cccc(C#N)c1)n1cc(Cl)cc(C(N)=O)c1=N | cell-free assay, competition with immobilised ligand |  | 1 µM | remaining binding | 71%
CC/C(=N\NC(=O)C(C)Nc1ccccc1)c1ccc(O)c(C)c1O (centres unmarked) | enzyme activity, inhibitor |  | 0.1 µM | inhibition | 18.5%
c1ccc(N2CCN(Cc3nc4ccccc4[nH]3)CC2)nc1 | binding, competition with immobilised ligand |  | 1 µM | remaining binding | 100%
c1ccc(CNc2nc(N3CCOc4ccccc43)nc3c2CCCC3)cc1 | target engagement in cells, inhibitor, chemoproteomics |  | 20 mM | inhibition | 3.9%
CN1CCN(c2cnc3c(C4CCN(C(=O)c5ccc(OC(F)(F)F)cc5N)CC4)ncnc3c2)CC1 | cell-free assay, competition with immobilised ligand |  | 1 µM | remaining binding | 100%
Cc1ccc(NC(=O)c2ccc(C)c(C(F)(F)F)c2)cc1C#Cc1nn(C2CCC(O)CC2)c2ncnc(N)c12 (centres unmarked) | cell-free assay |  | 10 µM | remaining signal | 126%
O=C(Nc1cnn(-c2csc(C(=O)NC3COC3)c2)c1)Nc1ccccc1Cl | enzyme activity, inhibitor |  | 5 µM | remaining activity | 109%
C=CC(=O)Nc1cc(Nc2nccc(Nc3cc(Cl)c(F)cc3C(C)(C)O)n2)c(OC)cc1N1CC[C@@H](N(C)C)C1 | enzyme activity, inhibitor |  | 1 µM | inhibition | 0%
C[S+]([O-])c1ccc(-c2nc(-c3ccncc3)c(-c3ccc(F)cc3)[nH]2)cc1 (centres unmarked) | cell-free assay |  | 0.5 µM | remaining signal | 102%
COc1cc(-c2cn(C3CCc4ccccc4N(CC(F)(F)F)C3=O)nn2)ccc1-n1ccc(C)n1 (centres unmarked) | cell-free assay, competition with immobilised ligand |  | 1 µM | remaining binding | 100%
CCN(CC)CCNC(=O)c1c(C)[nH]c(/C=C2\C(=O)Nc3ccc(F)cc32)c1C | enzyme activity, inhibitor |  | 10 µM | inhibition | 26%
